# Laboratory results published in ChEMBL document CHEMBL3621160, “Pseudosaccharin amines as potent and selective KV1.5 blockers” (Bioorg Med Chem Lett, 2015).
# Assays:
# [1] = molecular target: T1, Potassium voltage-gated channel subfamily A member 5 (Homo sapiens, UniProt P22460); test: Inhibition of human KV1.5 expressed in mouse L929 cells assessed as decrease in ultrarapid potassium current amplitude; type: cell-based
# Method in brief: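 Potassium current block was measured in mouse fibroblast L929 cells expressing human KV1.5. IC50 values are means of 2-4 experiments.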
# [2] = molecular target: T1, Potassium voltage-gated channel subfamily A member 5; test: Inhibition of human KV1.5 expressed in mouse L929 cells assessed as decrease in ultrarapid potassium current amplitude relative to control; type: cell-based; parameters: concentration or dose not given beside the values; details: concentration not given here
# Method in brief: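 Potassium current block in mouse fibroblast L929 cells expressing human Kv1.5. IC50 values are means of 2-4 experiments.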
# [3] = Metabolic stability in human liver microsomes assessed as compound remaining at 3 uM after 10 mins; type: ADME; details: read-out: Stability
# Method in brief: (§1)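 Parent compound at 3 µM was incubated 10 min in human, rat or mouse liver microsomes with appropriate co-factors. Read-out is percent of parent remaining.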
# [4] = Metabolic stability in rat liver microsomes assessed as compound remaining at 3 uM after 10 mins; type: ADME; details: read-out: Stability; method in brief: as §1
# [5] = Metabolic stability in mouse liver microsomes assessed as compound remaining at 3 uM after 10 mins; type: ADME; details: read-out: Stability; method in brief: as §1
# Homo sapiens [6] = species on record: Homo sapiens; test: Inhibition of calcium channel (unknown origin) at 10 uM relative to control
# Method in brief: (§2)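 Calcium (ICa) and sodium (INa) currents were measured as percent inhibition at a single concentration of 10 µM. Values are means of 2-4 experiments.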
# Homo sapiens [7] = species on record: Homo sapiens; test: Inhibition of sodium channel (unknown origin) at 10 uM relative to control; method in brief: as §2
# hERG (KCNH2) = hERG (KCNH2) (Homo sapiens, UniProt Q12809); test: Inhibition of human ERG at 10 uM relative to control
# Method in brief: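 Screening panel of over 37 receptors and enzymes relevant to cardiovascular effects or toxicity. Each target was tested at a single concentration of 10 µM, with % activity reported.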
# [8] = Cmax in rat at 1.6 mg/kg administered as intra-arterial infusion for 10 mins and 3.6 mg/kg, po; type: ADME, organism-based; parameters: route oral; details: in vivo
# Method in brief: (§3)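 Rats, 3 animals per compound; values are means. Intravenous arm: intra-arterial infusion over 10 min. Oral arm: dosing by gavage. Both routes used a vehicle of 40% PEG 400, 40% water and 20% ethanol. Parameters were derived from plasma concentrations across the infusion and oral arms.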
# [9] = AUC in rat at 3.6 mg/kg, po; type: ADME, organism-based; details: in vivo; method in brief: as §3
# [10] = Half life in rat at 1.6 mg/kg administered as intra-arterial infusion for 10 mins and 3.6 mg/kg, po; type: ADME, organism-based; details: in vivo; method in brief: as §3
# [11] = Clearance in rat at 1.6 mg/kg administered as intra-arterial infusion for 10 mins and 3.6 mg/kg, po; type: ADME, organism-based; details: in vivo; method in brief: as §3
# [12] = Volume of distribution at steady state in rat at 1.6 mg/kg administered as intra-arterial infusion for 10 mins and 3.6 mg/kg, po; type: ADME, organism-based; details: in vivo, read-out: Vdss; method in brief: as §3
# [13] = Oral bioavailability in rat at 3.6 mg/kg; type: ADME, organism-based; details: in vivo; method in brief: as §3
# Rattus norvegicus [14] = test: Induction of QT interval prolongation in rat at 3 mg/kg, iv administered as infusion for 5 mins by ECG analysis; type: functional
# Method in brief: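 Rats were dosed at 3 mg/Kg. Block of IKur was read as the percent change in the ECG QT interval; mean blood pressure and plasma concentration were recorded alongside. Values are means of 2-4 experiments.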
# Rattus norvegicus [15] = test: Toxicity in rat assessed as increase in blood pressure at 3 mg/kg, iv administered as infusion for 5 mins; type: organism-based; details: in vivo
# Method in brief: (§4)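 Rats were dosed at 3 mg/Kg. QT interval on ECG, mean blood pressure (% change) and plasma concentration were measured. Values are means of 2-4 experiments.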
# [16] = Plasma concentration in rat at 3 mg/kg, iv administered as infusion for 5 mins; type: ADME, organism-based; method in brief: as §4
# Oryctolagus cuniculus [17] = species on record: Oryctolagus cuniculus; test: Induction of […] effective refractory period prolongation in rabbit; type: functional
# Method in brief: (§5)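 Rabbits were dosed at 0.3, 1.0 and 3.0 mg/Kg. Effective refractory period was measured in atrium and ventricle, and blood pressure was recorded. The plasma concentration giving 20% atrial ERP prolongation (EC20) was calculated.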
# Oryctolagus cuniculus [18] = species on record: Oryctolagus cuniculus; test: Toxicity in rabbit assessed as effect on ventricular effective refractory period; type: organism-based, Cardiac ventricle; details: in vivo; method in brief: as §5
# Oryctolagus cuniculus [19] = test: Toxicity in rabbit assessed as increase in blood pressure at 0.3 to 3 mg/kg; type: organism-based; details: in vivo; method in brief: as §5
# [20] = Cmax in rabbit at 0.3 to 3 mg/kg; type: ADME, organism-based, Oryctolagus cuniculus; details: in vivo; method in brief: as §5
# T1 sequence (P22460 whole entry): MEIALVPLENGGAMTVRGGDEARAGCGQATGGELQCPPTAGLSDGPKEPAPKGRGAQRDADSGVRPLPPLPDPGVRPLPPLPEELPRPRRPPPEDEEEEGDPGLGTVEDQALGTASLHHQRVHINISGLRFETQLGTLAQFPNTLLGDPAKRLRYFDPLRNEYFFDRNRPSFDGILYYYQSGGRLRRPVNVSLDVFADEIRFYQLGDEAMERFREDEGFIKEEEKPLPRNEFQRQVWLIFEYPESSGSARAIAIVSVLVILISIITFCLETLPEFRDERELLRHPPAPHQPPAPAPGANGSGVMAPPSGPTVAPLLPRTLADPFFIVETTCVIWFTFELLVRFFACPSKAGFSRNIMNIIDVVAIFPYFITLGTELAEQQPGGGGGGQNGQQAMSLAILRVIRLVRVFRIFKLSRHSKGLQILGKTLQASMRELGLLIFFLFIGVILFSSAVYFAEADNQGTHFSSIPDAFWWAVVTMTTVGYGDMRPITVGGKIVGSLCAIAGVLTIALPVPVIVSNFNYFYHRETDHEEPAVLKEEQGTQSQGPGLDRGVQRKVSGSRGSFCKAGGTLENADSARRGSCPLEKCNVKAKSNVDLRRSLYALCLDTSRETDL
# Chain of hERG (KCNH2) (Q12809 whole entry): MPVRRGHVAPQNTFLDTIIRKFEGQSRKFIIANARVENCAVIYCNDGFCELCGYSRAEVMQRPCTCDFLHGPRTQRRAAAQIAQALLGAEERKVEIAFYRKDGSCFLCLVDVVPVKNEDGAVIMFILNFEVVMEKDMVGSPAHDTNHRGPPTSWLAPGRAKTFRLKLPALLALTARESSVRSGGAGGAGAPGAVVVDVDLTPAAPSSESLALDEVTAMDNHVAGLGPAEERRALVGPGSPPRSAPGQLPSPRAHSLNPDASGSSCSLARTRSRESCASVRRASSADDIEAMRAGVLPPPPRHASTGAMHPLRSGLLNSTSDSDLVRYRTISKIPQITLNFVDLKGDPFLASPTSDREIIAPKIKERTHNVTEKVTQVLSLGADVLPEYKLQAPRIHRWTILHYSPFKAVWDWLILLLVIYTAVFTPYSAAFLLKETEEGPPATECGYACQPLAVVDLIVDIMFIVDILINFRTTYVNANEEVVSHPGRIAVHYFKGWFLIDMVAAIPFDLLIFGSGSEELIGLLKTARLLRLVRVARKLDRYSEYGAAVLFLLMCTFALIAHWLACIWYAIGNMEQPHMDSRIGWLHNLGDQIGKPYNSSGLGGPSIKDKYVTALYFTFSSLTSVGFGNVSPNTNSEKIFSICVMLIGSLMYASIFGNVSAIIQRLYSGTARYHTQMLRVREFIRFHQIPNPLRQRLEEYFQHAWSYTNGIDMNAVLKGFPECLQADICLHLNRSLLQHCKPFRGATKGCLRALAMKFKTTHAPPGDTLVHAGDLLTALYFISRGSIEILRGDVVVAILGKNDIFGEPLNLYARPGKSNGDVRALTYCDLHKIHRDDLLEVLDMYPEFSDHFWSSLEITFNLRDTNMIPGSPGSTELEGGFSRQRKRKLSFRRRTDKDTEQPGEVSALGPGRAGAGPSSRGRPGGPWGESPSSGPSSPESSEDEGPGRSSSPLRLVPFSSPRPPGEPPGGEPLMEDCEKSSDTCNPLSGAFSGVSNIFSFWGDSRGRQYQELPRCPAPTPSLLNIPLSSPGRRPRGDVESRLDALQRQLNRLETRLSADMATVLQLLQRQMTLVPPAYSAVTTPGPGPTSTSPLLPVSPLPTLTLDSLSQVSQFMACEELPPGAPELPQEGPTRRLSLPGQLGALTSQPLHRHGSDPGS
Compound,IC50 [1] [nM],inhibition [2] [%],"remaining at 10 min, 3 µM [3] [%]","remaining at 10 min, 3 µM [4] [%]","remaining at 10 min, 3 µM [5] [%]",also measured
COc1cccc2c1C(NC[C@]1(c3ccccc3)CC[C@H](NS(N)(=O)=O)CC1)=NS2(=O)=O,> 10000,18,–,–,–,–
CCNC(=O)N[C@H]1CC[C@](CNC2=NS(=O)(=O)c3cccc(OC)c32)(c2ccccc2)CC1,> 10000,20,–,–,–,–
COc1cccc2onc(NCC(C)(C)c3ccccc3)c12,–,–,7,13,11,–
CCN(CC)S(=O)(=O)N[C@H]1CC[C@](CNC2=NS(=O)(=O)c3cccc(OC)c32)(c2ccccc2)CC1,52,–,< 1,< 1,< 1,–
COc1cccc2c1C(NC[C@]1(c3ccccc3)CC[C@H](n3cnnn3)CC1)=NS2(=O)=O,32,–,56,19,56,–
COc1cccc2c1C(NC[C@]1(c3ccccc3)CC[C@H](OC(=O)NS(=O)(=O)c3ccccc3)CC1)=NS2(=O)=O,> 10000,1,–,–,–,–
COc1cccc2c1C(NC[C@]1(c3ccccc3)CC[C@H](OC(=O)Nc3ccc(N(C)C)cc3)CC1)=NS2(=O)=O,30,–,2,< 1,< 1,–
CCOP(=O)(NC(=O)O[C@H]1CC[C@](CNC2=NS(=O)(=O)c3cccc(OC)c32)(c2ccccc2)CC1)OCC,> 10000,13,–,–,–,–
COc1cccc2c1C(NC[C@]1(c3ccccc3)CC[C@H](OC(=O)Nc3nnc(C4CC4)s3)CC1)=NS2(=O)=O,92,–,75,70,66,inhibition (Homo sapiens [6]): 8%; inhibition (Homo sapiens [7]): 21%; inhibition at 10 µM (hERG (KCNH2)): 17%; Cmax [8]: 0.011 µM; AUC [9]: 0.2 µM·h; half-life [10]: 2.3 h; clearance [11]: 6.8 mL/min/kg; Vd [12]: 0.9 L/kg; bioavailability [13]: 1%; Activity (Rattus norvegicus [14]): 23%; Activity (Rattus norvegicus [15]): 19%; concentration at 5 min [16]: 72 µM; EC20 (Oryctolagus cuniculus [17]): 23000 nM; Activity (Oryctolagus cuniculus [18]): Non-toxic; Activity (Oryctolagus cuniculus [19]): 6%; Cmax [20]: 23 µM
COc1cccc2c1C(NC[C@]1(c3ccccc3)CC[C@H](Nc3ncccn3)CC1)=NS2(=O)=O,47,–,6,< 1,< 1,–
COc1cccc2c1C(NC[C@]1(c3ccccc3)CC[C@H](OC(=O)NCCC(F)(F)F)CC1)=NS2(=O)=O,89,–,< 1,< 1,3,–
COc1cccc2c1C(NCC(C)(C)c1ccccc1)=NC2=O,34,–,99,43,–,–
COc1cccc2c1C(NC[C@]1(c3ccccc3)CC[C@H](NC(=O)OCC(F)(F)F)CC1)=NS2(=O)=O,28,–,95,57,48,inhibition (Homo sapiens [6]): 51%; inhibition (Homo sapiens [7]): 23%; inhibition at 10 µM (hERG (KCNH2)): 47%
COc1cccc2snc(NCC(C)(C)c3ccccc3)c12,24,–,13,–,–,–
COc1cccc2c1C(NC[C@]1(c3ccccc3)CC[C@@H](O)CC1)=NS2(=O)=O,> 300,14,98,73,73,–
CCS(=O)(=O)N[C@H]1CC[C@](CNC2=NS(=O)(=O)c3cccc(OC)c32)(c2ccccc2)CC1,60,–,75,67,30,inhibition (Homo sapiens [6]): 14%; inhibition (Homo sapiens [7]): 7%; inhibition at 10 µM (hERG (KCNH2)): 59%
CCOC(=O)N[C@H]1CC[C@](CNC2=NS(=O)(=O)c3cccc(OC)c32)(c2ccccc2)CC1,55,–,55,19,–,–
CCNC(=O)O[C@H]1CC[C@](CNC2=NS(=O)(=O)c3cccc(OC)c32)(c2ccccc2)CC1,65,–,2,< 1,< 1,–
COc1cccc2c1C(NC[C@]1(c3ccccc3)CC[C@H](N)CC1)=NS2(=O)=O,> 10000,5,–,–,–,–
COc1cccc2c1C(NC[C@]1(c3ccccc3)CC[C@H](OC(=O)NCCO)CC1)=NS2(=O)=O,> 10000,27,–,–,–,–
COc1cccc2c1C(NC[C@]1(c3ccccc3)CC[C@H](OC(=O)NC3CC3)CC1)=NS2(=O)=O,170,–,9,5,< 1,–
COc1cccc2c1C(NC[C@]1(c3ccccc3)CC[C@H](OC(=O)N(C)CCN(C)C)CC1)=NS2(=O)=O,> 10000,4,–,–,–,–
